Data from ChEMBL document CHEMBL1138900, “2,5-diketopiperazines as potent, selective, and orally bioavailable oxytocin antagonists. 3. Synthesis, pharmacokinetics, and in vivo potency” (J Med Chem, 2006).
Values after ≈ are worked out from the molar mass of the structure shown.

Key:
[1] = Clearance in dog; assay type: ADME, organism-based, Canis lupus familiaris; conditions: in vivo
Summary of the method: (§1)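 Dog pharmacokinetics, n = 3; dosed at 0.6 mg/kg in 5% DMSO/95% PEG400. AUC reported as ng·h mL⁻¹ and clearance as mL min⁻¹ kg⁻¹.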

[2] = Solubility of the compound; assay type: physicochemical
Summary of the method: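 Aqueous solubility (mg mL⁻¹) measured by precipitation followed by HPLC.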

[3] = Clearance in rat; assay type: ADME, organism-based; conditions: in vivo
Summary of the method: (§2)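 Rat pharmacokinetics, n = 4; dosed at 5 mg/kg in 5% DMSO/95% PEG400. AUC in ng·h mL⁻¹, clearance in mL min⁻¹ kg⁻¹, half-life in h.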

[4] = AUC in dog; assay type: ADME, organism-based, Canis lupus familiaris; design: concentration or dose not given beside the values; conditions: plasma; summary of the method: as §1
[5] = Lipophilicity, log D by CHI method; assay type: physicochemical; conditions: read-out: Log D
Summary of the method: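 Lipophilicity determined by an HPLC-based method.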

Oxytocin receptor [6] = target: T1, Oxytocin receptor (Homo sapiens, UniProt P30559); assay: Displacement of [3H]oxytocin from human OTR
T1 sequence (P30559 whole entry): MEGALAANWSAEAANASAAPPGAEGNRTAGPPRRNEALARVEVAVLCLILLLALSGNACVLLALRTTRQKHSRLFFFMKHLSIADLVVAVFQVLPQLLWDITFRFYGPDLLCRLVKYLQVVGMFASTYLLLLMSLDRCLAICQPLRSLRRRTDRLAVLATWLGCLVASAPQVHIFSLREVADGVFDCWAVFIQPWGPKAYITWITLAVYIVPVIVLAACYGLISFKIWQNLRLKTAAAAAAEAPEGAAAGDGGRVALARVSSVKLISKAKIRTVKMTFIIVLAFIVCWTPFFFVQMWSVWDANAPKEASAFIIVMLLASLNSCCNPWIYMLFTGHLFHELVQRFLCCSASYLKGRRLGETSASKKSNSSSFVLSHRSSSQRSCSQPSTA

[7] = AUC in rat; assay type: ADME, organism-based; design: concentration or dose not given beside the values; conditions: plasma; summary of the method: as §2
Canis familiaris = assay: (§3) Oral bioavailability in dog; assay type: ADME, organism-based, Canis lupus familiaris; conditions: in vivo
[8] = Oral bioavailability in rat; assay type: ADME, organism-based; conditions: in vivo
Oxytocin receptor [9] = target: T2, Oxytocin receptor (Rattus norvegicus, UniProt P70536); assay: Displacement of [3H]oxytocin from rat OTR
T2 sequence (P70536 whole entry): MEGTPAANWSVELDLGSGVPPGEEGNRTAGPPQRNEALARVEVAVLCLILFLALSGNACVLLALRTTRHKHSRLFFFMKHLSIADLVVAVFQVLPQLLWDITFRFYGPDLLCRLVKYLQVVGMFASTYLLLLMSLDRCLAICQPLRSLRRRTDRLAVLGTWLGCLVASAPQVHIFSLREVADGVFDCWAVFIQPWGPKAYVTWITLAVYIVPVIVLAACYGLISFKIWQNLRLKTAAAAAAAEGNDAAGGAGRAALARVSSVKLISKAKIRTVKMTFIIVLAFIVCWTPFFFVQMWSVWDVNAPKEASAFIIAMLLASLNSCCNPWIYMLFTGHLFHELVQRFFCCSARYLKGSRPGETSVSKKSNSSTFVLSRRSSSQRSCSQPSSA

Cytochrome P450 1A2 = target: T3, Cytochrome P450 1A2 (Homo sapiens, UniProt P05177); assay: Inhibition of CYP450 1A2 transfected in human microsome; assay type: ADME
T3 sequence (P05177 whole entry): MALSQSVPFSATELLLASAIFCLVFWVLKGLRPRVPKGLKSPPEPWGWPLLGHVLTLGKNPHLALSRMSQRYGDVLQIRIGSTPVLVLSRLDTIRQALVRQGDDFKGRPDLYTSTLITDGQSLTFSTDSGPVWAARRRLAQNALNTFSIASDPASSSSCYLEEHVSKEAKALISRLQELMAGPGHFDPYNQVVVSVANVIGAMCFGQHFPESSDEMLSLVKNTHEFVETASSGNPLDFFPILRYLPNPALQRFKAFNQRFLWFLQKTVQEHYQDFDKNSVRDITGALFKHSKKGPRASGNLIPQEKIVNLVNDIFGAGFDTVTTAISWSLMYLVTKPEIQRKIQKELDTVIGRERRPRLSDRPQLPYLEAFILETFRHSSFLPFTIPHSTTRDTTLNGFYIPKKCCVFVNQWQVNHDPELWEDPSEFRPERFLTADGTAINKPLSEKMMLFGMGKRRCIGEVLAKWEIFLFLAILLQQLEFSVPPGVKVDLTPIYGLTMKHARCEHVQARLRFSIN
Summary of the method: (§4)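 Recombinant human CYP isozymes, with reaction progress followed by fluorogenic substrates; DEF and 7-benzyloxyquinoline used as CYP3A4 substrates. Compounds dissolved at 1.65 mM in DMSO/methanol and serially diluted to give IC50 (μM). A positive control run for each isozyme.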

Cytochrome P450 2C19 = Cytochrome P450 2C19 (Homo sapiens, UniProt P33261); assay: Inhibition of CYP450 2C19 transfected in human microsome; assay type: ADME; summary of the method: as §4
[10] = Volume of distribution in rat; assay type: ADME, organism-based; conditions: in vivo, read-out: Vdss
[11] = Half life in rat; assay type: ADME, organism-based; conditions: in vivo; summary of the method: as §2
Vasopressin V1b receptor = target: T4, Vasopressin V1b receptor (Homo sapiens, UniProt P47901); assay: Displacement of vasopressin from human V1bR
T4 sequence (P47901 whole entry): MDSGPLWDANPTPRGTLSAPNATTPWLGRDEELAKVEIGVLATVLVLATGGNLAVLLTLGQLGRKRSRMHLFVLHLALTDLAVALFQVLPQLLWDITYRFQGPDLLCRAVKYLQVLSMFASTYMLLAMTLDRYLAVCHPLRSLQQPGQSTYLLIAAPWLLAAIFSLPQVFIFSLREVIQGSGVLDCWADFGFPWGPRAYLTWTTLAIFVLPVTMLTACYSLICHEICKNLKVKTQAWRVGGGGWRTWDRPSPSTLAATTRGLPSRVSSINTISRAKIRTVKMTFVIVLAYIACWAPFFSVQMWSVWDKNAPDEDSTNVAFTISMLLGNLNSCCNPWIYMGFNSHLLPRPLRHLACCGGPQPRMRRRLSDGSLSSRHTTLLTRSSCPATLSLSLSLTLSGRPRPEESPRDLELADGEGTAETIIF

Vasopressin V2 receptor = Vasopressin V2 receptor (Homo sapiens, UniProt P30518); assay: Displacement of vasopressin from human V2R
Vasopressin V1a receptor = Vasopressin V1a receptor (Homo sapiens, UniProt P37288); assay: Displacement of vasopressin from human V1aR
Rattus norvegicus = assay: Reduction in oxytocin-induced uterine contraction in iv dosed anaesthetized rat; assay type: functional, organism-based
Summary of the method: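 Anaesthetized rats; uterine contractions elicited by iv oxytocin at a standard dose of 0.3 ug/kg. Test compound then given iv in rising doses (0.1, 0.3, 1 mg/kg) and the fall in contractility recorded. Plasma IC50 taken as the plasma concentration giving 50% inhibition of the response to the standard oxytocin dose.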

Cytochrome P450 2C9 = Cytochrome P450 2C9 (Homo sapiens, UniProt P11712); assay: Inhibition of CYP450 2C9 transfected in human microsome; assay type: ADME; summary of the method: as §4
Cytochrome P450 3A4 [12] = target: T5, Cytochrome P450 3A4 (Homo sapiens, UniProt P08684); assay: Inhibition of CYP450 3A4 transfected in human microsome using DEF fluorogenic substrate; assay type: ADME, microsomes; summary of the method: as §4
Cytochrome P450 3A4 [13] = target: T5, Cytochrome P450 3A4; assay: Inhibition of CYP450 3A4 transfected in human microsome using PPR fluorogenic substrate; assay type: ADME, microsomes
[14] = Volume of distribution in dog; assay type: ADME, organism-based, Canis lupus familiaris; conditions: in vivo, read-out: Vdss
Cytochrome P450 2D6 = Cytochrome P450 2D6 (Homo sapiens, UniProt P10635); assay: Inhibition of CYP450 2D6 transfected in human microsome using DEF fluorogenic substrate; assay type: ADME, microsomes; summary of the method: as §4
[15] = as §3; assay type: ADME, organism-based, Canis lupus familiaris; conditions: in vivo
[16] = Half life in dog; assay type: ADME, organism-based, Canis lupus familiaris; conditions: in vivo
Oxytocin receptor [17] = target: T1, Oxytocin receptor; assay: Antagonist activity against human OTR expressed in CHO cells measured as calcium influx by FLIPR assay; assay type: functional, cell-based
Oxytocin receptor [18] = target: T1, Oxytocin receptor; assay: […] activity at human OTR expressed in CHO cells assessed as inhibition of oxytocin-induced calcium mobilization by FLIPR assay; assay type: functional, cell-based

T5 sequence (P08684 whole entry): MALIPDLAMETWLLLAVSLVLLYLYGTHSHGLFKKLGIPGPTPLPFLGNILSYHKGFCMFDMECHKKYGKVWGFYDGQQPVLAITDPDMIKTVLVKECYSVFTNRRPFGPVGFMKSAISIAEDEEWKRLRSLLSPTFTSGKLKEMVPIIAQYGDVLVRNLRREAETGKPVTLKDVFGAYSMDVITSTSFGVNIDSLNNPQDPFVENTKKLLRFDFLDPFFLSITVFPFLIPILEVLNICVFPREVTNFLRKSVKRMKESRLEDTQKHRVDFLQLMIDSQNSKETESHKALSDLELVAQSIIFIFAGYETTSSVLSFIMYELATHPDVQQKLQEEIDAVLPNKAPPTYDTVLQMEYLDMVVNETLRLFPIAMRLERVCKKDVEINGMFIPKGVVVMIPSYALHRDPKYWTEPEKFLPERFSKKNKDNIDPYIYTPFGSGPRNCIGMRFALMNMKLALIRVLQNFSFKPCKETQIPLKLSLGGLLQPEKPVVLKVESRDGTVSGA
Sequence of Vasopressin V2 receptor (P30518 whole entry): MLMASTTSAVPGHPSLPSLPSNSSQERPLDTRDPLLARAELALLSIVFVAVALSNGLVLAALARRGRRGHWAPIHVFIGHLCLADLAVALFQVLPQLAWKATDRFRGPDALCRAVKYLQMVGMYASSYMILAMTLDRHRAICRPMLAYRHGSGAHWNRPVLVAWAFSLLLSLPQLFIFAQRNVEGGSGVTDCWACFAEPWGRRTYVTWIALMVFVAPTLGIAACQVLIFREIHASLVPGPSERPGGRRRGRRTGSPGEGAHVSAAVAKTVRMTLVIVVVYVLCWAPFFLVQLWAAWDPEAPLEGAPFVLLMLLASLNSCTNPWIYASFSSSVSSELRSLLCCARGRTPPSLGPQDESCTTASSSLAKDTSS
Sequence of Vasopressin V1a receptor (P37288 whole entry): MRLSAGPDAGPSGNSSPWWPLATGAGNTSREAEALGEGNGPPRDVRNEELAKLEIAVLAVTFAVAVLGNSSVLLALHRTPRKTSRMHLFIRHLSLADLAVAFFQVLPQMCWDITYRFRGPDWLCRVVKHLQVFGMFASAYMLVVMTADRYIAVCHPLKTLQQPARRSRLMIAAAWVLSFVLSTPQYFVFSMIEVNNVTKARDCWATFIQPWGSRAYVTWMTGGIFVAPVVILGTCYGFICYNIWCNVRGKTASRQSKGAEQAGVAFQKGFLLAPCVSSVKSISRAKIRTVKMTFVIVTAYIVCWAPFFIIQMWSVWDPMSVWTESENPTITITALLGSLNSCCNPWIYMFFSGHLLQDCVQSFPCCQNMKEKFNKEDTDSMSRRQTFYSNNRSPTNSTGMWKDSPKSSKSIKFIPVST
Sequence of Cytochrome P450 2C9 (P11712 whole entry): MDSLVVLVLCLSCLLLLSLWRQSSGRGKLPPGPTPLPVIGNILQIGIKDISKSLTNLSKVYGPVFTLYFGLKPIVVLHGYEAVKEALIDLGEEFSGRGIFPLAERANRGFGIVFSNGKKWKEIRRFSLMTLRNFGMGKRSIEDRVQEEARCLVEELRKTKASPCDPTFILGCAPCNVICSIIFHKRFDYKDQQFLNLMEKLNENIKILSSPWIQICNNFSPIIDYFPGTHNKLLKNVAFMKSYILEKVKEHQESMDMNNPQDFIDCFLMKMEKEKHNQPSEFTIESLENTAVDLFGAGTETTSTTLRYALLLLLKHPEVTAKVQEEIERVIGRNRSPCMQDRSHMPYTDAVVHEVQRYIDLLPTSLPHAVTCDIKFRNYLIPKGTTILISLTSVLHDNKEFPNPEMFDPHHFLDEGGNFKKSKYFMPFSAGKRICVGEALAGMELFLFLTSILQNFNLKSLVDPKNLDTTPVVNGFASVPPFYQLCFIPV
Sequence of Cytochrome P450 2C19 (P33261 whole entry): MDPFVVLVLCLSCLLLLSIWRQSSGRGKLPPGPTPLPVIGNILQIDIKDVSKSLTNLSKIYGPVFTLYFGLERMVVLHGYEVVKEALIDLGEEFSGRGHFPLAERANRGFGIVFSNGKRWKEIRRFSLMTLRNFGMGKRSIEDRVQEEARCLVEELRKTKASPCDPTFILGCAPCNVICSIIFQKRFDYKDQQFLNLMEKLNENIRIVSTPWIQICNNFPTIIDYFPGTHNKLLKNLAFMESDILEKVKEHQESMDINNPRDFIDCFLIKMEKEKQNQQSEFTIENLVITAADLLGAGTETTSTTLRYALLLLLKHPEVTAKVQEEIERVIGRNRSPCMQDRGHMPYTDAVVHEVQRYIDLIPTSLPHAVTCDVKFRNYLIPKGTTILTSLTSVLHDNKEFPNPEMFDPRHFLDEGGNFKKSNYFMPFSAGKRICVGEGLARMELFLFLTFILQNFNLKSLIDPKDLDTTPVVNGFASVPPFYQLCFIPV
Sequence of Cytochrome P450 2D6 (P10635 whole entry): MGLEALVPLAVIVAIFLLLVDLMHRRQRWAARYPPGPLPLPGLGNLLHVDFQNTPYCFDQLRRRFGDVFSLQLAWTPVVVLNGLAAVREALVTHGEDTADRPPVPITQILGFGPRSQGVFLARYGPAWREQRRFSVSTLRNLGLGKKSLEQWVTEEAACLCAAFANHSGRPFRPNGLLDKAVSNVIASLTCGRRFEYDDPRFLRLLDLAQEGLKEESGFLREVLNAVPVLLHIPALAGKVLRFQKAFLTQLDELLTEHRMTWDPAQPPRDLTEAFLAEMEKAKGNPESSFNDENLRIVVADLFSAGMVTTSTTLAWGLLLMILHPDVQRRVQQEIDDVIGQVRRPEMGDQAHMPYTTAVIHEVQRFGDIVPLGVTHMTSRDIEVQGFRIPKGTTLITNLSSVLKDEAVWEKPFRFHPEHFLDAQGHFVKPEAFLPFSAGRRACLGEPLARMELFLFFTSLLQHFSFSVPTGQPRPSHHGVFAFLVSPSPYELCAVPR

clearance [1] | solubility [2] | clearance [3] | AUC [4] | chromatographic logD [5] | Ki (Oxytocin receptor [6]) | bioavailability [8] | Ki (Oxytocin receptor [9]) | IC50 (Cytochrome P450 1A2) | IC50 (Cytochrome P450 2C19) | Vd [10] | half-life [11] | Ki (Vasopressin V1b receptor) | Ki (Vasopressin V2 receptor) | Ki (Vasopressin V1a receptor) | IC50 (Cytochrome P450 2C9) | IC50 (Cytochrome P450 3A4 [12]) | IC50 (Cytochrome P450 3A4 [13]) | Vd [14] | Compound | Activity (Rattus norvegicus) | further results
11 mL/min/kg | 8 µg/mL (≈ 16.1 µM) | 36 mL/min/kg | 174 ng·h/mL | 3.4 | 0.00126 µM | 46% | – | – | – | – | – | – | – | – | – | – | – | – | CC(C)C[C@@H]1C(=O)N[C@H](C2Cc3ccccc3C2)C(=O)N1[C@@H](C(=O)NC(C)C)c1ccc(F)cc1F | – | AUC [7]: 2880 ng·h/mL; F (Canis familiaris): 13%
6 mL/min/kg | – | 9 mL/min/kg | – | – | 0.001 µM | 68% | 0.0631 µM | 73 µM | > 100 µM | 1.4 L/kg | 2 h | > 6.31 µM | 5.01 µM | > 6.31 µM | 3.5 µM | 2.5 µM | 4.3 µM | 0.9 L/kg | CC(C)C[C@@H]1C(=O)N[C@H](C2Cc3ccccc3C2)C(=O)N1[C@@H](C(=O)NC(C)C)c1ccc2occc2c1 | 5.4 mg/kg | IC50 (Cytochrome P450 2D6): 62 µM; bioavailability [15]: 95%; half-life [16]: 2.4 h; Ki (Oxytocin receptor [17]): 0.00398 µM
7 mL/min/kg | 83 µg/mL (≈ 172 µM) | 15 mL/min/kg | 770 ng·h/mL | 3.3 | 0.000631 µM | 53% | 0.01 µM | 64 µM | > 100 µM | 1.2 L/kg | 1.1 h | > 6.31 µM | 0.316 µM | > 6.31 µM | 49 µM | 89 µM | 62 µM | 1.1 L/kg | CC(C)C[C@@H]1C(=O)N[C@H](C2Cc3ccccc3C2)C(=O)N1[C@@H](C(=O)N(C)C)c1ccc(F)cc1F | 0.22 mg/kg | IC50 (Oxytocin receptor [18]): 0.0037 µM; IC50 (Rattus norvegicus; Rattus norvegicus): 0.227 µM; IC50 (Cytochrome P450 2D6): > 100 µM; bioavailability [15]: 51%; half-life [16]: 2.1 h; Ki (Oxytocin receptor [17]): 0.00158 µM
